Results reported in ChEMBL document CHEMBL4715779, “In vivo effective dibenzo[b,d]furan-1-yl-thiazoles as novel PDE-4 inhibitors” (Bioorg Med Chem, 2016).

Assays:
[1] = Inhibition of PDE-4 in human PBMC assessed as LPS-induced TNFalpha production incubated for 15 mins followed by LPS stimulation and measured after 18 hrs by ELISA relative to control
In short: (§1)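 PBMC isolated from healthy volunteers' blood in cell preparation tubes, suspended in RPMI; 0.5 million cells/well pre-incubated with compound 15 min at 37 °C, then stimulated with E. coli LPS (B4) 1 µg/mL for 18 h at 37 °C, 5% CO2; medium TNF-α measured by ELISA.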

PBMC [2] = experiment: Inhibition of PDE-4 in human PBMC assessed as LPS-induced TNFalpha production at 1000 nM incubated for 15 mins followed by LPS stimulation and measured after 18 hrs by ELISA relative to control; settings: time 1095.0 min; in short: as §1
PBMC [3] = experiment: Inhibition of PDE-4 in human PBMC assessed as LPS-induced TNFalpha production at 100 nM incubated for 15 mins followed by LPS stimulation and measured after 18 hrs by ELISA relative to control; settings: time 1095.0 min; in short: as §1
[4] = biological target: T1, 3',5'-cyclic-AMP phosphodiesterase 4B (Homo sapiens, UniProt Q07343); experiment: Inhibition of human PDE4B using [3H]cAMP as substrate at 100 nM incubated for 5 mins followed by substrate addition and measured after 10 mins by scintillation proximity assay relative to control; settings: time 15.0 min
T1 sequence (Q07343 whole entry): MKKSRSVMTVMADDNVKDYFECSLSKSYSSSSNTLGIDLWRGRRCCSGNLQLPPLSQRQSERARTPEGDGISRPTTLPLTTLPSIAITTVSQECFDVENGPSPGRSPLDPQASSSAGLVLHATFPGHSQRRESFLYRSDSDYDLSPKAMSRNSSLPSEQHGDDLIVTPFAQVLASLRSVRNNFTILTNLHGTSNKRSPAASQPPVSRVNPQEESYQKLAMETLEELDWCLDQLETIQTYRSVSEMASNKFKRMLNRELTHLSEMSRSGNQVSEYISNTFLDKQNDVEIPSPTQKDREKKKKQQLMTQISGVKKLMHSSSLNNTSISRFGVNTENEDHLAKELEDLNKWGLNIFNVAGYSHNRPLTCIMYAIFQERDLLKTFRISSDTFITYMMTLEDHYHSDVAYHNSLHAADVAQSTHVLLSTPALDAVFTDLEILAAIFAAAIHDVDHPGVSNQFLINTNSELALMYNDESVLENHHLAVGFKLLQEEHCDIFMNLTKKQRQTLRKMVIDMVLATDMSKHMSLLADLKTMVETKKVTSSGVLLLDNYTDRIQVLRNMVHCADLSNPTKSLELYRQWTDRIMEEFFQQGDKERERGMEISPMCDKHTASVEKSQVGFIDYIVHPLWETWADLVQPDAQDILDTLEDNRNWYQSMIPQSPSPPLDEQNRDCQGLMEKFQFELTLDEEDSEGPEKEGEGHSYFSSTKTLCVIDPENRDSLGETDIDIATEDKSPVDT
In short: (§2)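 Purified human PDE-4B2 in 50 mM Tris pH 7.4, 8.3 mM Mg2+, 1% DMSO final, enzyme converting 10–20% of substrate; 5 min pre-incubation at 37 °C, then 0.5 µM cAMP with ~50,000 cpm [3H]-cAMP for 10 min; stopped with yttrium silicate SPA beads containing 18 mM ZnSO4, read after >30 min settling. Background = no enzyme; IC50 from 8–10-point 4-parameter fit.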

[5] = biological target: T1, 3',5'-cyclic-AMP phosphodiesterase 4B; experiment: Inhibition of human PDE4B using [3H]cAMP as substrate incubated for 5 mins followed by substrate addition and measured after 10 mins by scintillation proximity assay; in short: as §2
[6] = biological target: T1, 3',5'-cyclic-AMP phosphodiesterase 4B; experiment: Inhibition of human PDE4B using [3H]CAMP as substrate at 1000 nM incubated for 5 mins followed by substrate addition and measured after 10 mins by scintillation proximity assay relative to control; settings: time 15.0 min; in short: as §2
Mus musculus [7] = experiment: Antiinflammatory activity in Swiss albino mouse model of LPS-induced sepsis assessed as reduction in TNFalpha production at 10 mg/kg, po administered 30 mins before LPS stimulation and measured after 90 min by ELISA relative to control; assay type: functional; settings: 2 h, time 120 min
In short: (§3)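 Female Swiss albino mice fasted 20 h with water, dosed orally in 0.5% Tween 80/0.25% CMC sodium; vehicle-only controls. 500 µg E. coli LPS (B4) in PBS i.p. 30 min later; retro-orbital bleed 90 min post-LPS, blood held overnight at 4 °C, serum TNF-α by mouse ELISA; % inhibition.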

Rattus norvegicus [8] = experiment: Antiinflammatory activity in Sprague-Dawley rat model of LPS-induced COPD and asthma assessed as reduction in neutrophil influx in BALF at 10 mg/kg, po administered 30 mins before LPS stimulation and measured after 6 hrs relative to control; assay type: functional; settings: time 6.5 hrs
Rattus norvegicus [9] = experiment: Antiinflammatory activity in Sprague-Dawley rat model of LPS-induced COPD and asthma assessed as reduction in neutrophil influx in BALF at 5 mg/kg, po administered 30 mins before LPS stimulation and measured after 6 hrs relative to control; assay type: functional; settings: time 6.5 hrs
Mus musculus [10] = experiment: Antiinflammatory activity in Swiss albino mouse model of LPS-induced sepsis assessed as reduction in TNFalpha production at 1 mg/kg, po administered 30 mins before LPS stimulation and measured after 90 min by ELISA relative to control; assay type: functional; settings: 2 h, time 120 min; in short: as §3
Rattus norvegicus [11] = experiment: Antiinflammatory activity in Sprague-Dawley rat model of LPS-induced COPD and asthma assessed as reduction in total cell count in BALF at 10 mg/kg, po administered 30 mins before LPS stimulation and measured after 6 hrs relative to control; assay type: functional; settings: time 6.5 hrs
Mus musculus [12] = experiment: Antiinflammatory activity in Swiss albino mouse model of LPS-induced sepsis assessed as reduction in TNFalpha production at 3 mg/kg, po administered 30 mins before LPS stimulation and measured after 90 min by ELISA relative to control; assay type: functional; settings: 2 h, time 120 min; in short: as §3

| SMILES | inhibition [4] [%] | inhibition [6] [%] | inhibition (PBMC [2]) [%] | inhibition (PBMC [3]) [%] | other results |
| --- | --- | --- | --- | --- | --- |
| COc1ccc(-c2nc(C(=O)Nc3ccccc3)cs2)c2c1oc1ccccc12 | 2.4 | 7.4 | – | – | – |
| O=C(NCC(F)(F)F)c1csc(-c2ccc(OC(F)F)c3oc4ccccc4c23)n1 | – | – | 31.9 | 26.7 | – |
| CC(=O)Nc1ccc2oc3c(OC(F)F)ccc(-c4nc(C(=O)O)cs4)c3c2c1 | 56.5 | – | – | 15.5 | – |
| Cc1sc(-c2ccc(OC(F)F)c3oc4ccc(NS(C)(=O)=O)cc4c23)nc1C(=O)O | 62.6 | – | – | – | – |
| COc1ccc(-c2nc(CCC(=O)Nc3c(Cl)cncc3Cl)cs2)c2c1oc1ccccc12 | 8.9 | 38.5 | – | – | – |
| CCOc1cc([C@@H](CS(C)(=O)=O)N2C(=O)c3cccc(NC(C)=O)c3C2=O)ccc1OC | – | – | – | – | IC50 [1]: 77 nM |
| O=C(c1csc(-c2ccc(OC(F)F)c3oc4ccc(C(F)(F)F)cc4c23)n1)N1CCC(O)CC1 | 27.4 | – | – | 14 | – |
| CC(=O)Nc1ccc2oc3c(OC(F)F)ccc(-c4nc(C(=O)NC5CCC(O)CC5)cs4)c3c2c1 (configuration not stated) | 69 | – | 91.9 | 83.4 | inhibition in vivo at 10 mg/kg (Rattus norvegicus [8]): 51.2%; IC50 [1]: 39.6 nM; inhibition in vivo at 5 mg/kg (Rattus norvegicus [9]): 35.7%; IC50 [5]: 40.4 nM |
| CS(=O)(=O)Nc1ccc2oc3c(OC(F)F)ccc(C(=O)Nc4c(Cl)cncc4Cl)c3c2c1 [OGLEMILAST] | – | – | – | – | inhibition in vivo at 1 mg/kg (Mus musculus [10]): 53.9%; inhibition in vivo at 10 mg/kg (Mus musculus [7]): 72.5% |
| O=C(NC1CCC(O)CC1)c1csc(-c2ccc(OC(F)F)c3oc4ccc(C(F)(F)F)cc4c23)n1 (configuration not stated) | 51.5 | – | – | 17.2 | – |
| O=C(Nc1c(Cl)cncc1Cl)c1csc(-c2ccc(OC(F)F)c3oc4ccccc4c23)n1 | 42.3 | 88.6 | 28.3 | 14.5 | IC50 [1]: 2210 nM; IC50 [5]: 127 nM |
| COc1ccc(-c2nc(C(=O)Nc3c(Cl)cncc3Cl)c(C)s2)c2c1oc1ccccc12 | 11.1 | – | 9.9 | 0.9 | – |
| O=C(Nc1c(Cl)cncc1Cl)c1ccc(OC(F)F)c(OCC2CC2)c1 [ROFLUMILAST] | – | – | – | – | inhibition in vivo at 10 mg/kg (Rattus norvegicus [11]): 73.2%; inhibition in vivo at 3 mg/kg (Mus musculus [12]): 59.2%; inhibition in vivo at 10 mg/kg (Rattus norvegicus [8]): 73.2%; IC50 [1]: 4.3 nM |
| COc1ccc(-c2nc(C(=O)N3CCN(c4ncccn4)CC3)cs2)c2c1oc1ccccc12 | 25.8 | 59.3 | – | – | – |
| CONC(=O)c1csc(-c2ccc(OC(F)F)c3oc4ccccc4c23)n1 | 35.7 | – | – | 8.5 | inhibition in vivo at 10 mg/kg (Mus musculus [7]): 40.7% |
| COc1ccc(-c2nc(-c3ccc(C#N)cc3)cs2)c2c1oc1ccccc12 | 5.2 | 15.8 | – | – | – |
| CCNC(=O)c1nc(-c2ccc(OC)c3oc4ccccc4c23)sc1C | 24.6 | – | 23.8 | 9.9 | – |

Continued, in another order:

| inhibition [4] [%] | inhibition [6] [%] | SMILES | inhibition (PBMC [2]) [%] | inhibition (PBMC [3]) [%] | other results |
| --- | --- | --- | --- | --- | --- |
| 62.6 | – | COc1ccc(-c2nc(C(=O)NC3CCC(O)CC3)c(C)s2)c2c1oc1ccccc12 (configuration not stated) | 103 | 82.7 | IC50 [1]: 27.7 nM; IC50 [5]: 43.8 nM |
| 70.3 | 92 | COc1ccc(-c2nc(C(=O)Nc3c(Cl)cncc3Cl)cs2)c2c1oc1ccccc12 | 34.2 | – | inhibition in vivo at 10 mg/kg (Mus musculus [7]): 37.8%; IC50 [1]: 1750 nM; IC50 [5]: 48.4 nM |
| 81.2 | – | CONC(=O)c1nc(-c2ccc(OC(F)F)c3oc4ccc(NS(C)(=O)=O)cc4c23)sc1C | – | 35.4 | – |
| 36 | 80.4 | COc1ccc(-c2nc(C(=O)O)cs2)c2c1oc1ccccc12 | – | – | – |
| 1.2 | 5.2 | COc1ccc(-c2nc(C(=O)Nc3ccc(Cl)cc3)cs2)c2c1oc1ccccc12 | 15.8 | 2.98 | – |
| 43.4 | – | CS(=O)(=O)Nc1ccc2oc3c(OC(F)F)ccc(-c4nc(C(=O)Nc5c(Cl)cncc5Cl)cs4)c3c2c1 | – | 25.1 | – |
| 17.6 | 24.4 | CCOC(=O)c1csc(-c2ccc(OC)c3oc4ccccc4c23)n1 | – | – | – |
| 59.3 | – | O=C(O)c1csc(-c2ccc(OC(F)F)c3oc4ccc(C(F)(F)F)cc4c23)n1 | – | 4.2 | – |
| 5.8 | 15.6 | CCOC(=O)c1cccc(-c2csc(-c3ccc(OC)c4oc5ccccc5c34)n2)n1 | – | – | – |
| 71.8 | – | COc1ccc(-c2nc(C(=O)NC3CCC(O)CC3)cs2)c2c1oc1ccccc12 (configuration not stated) | – | 63.2 | inhibition in vivo at 10 mg/kg (Mus musculus [7]): 46.7%; IC50 [1]: 37.7 nM; IC50 [5]: 49.5 nM |
| 67.6 | – | Cc1sc(-c2ccc(OC(F)F)c3oc4ccc(NS(C)(=O)=O)cc4c23)nc1C(=O)NC1CCC(O)CC1 (configuration not stated) | 92.8 | 61.8 | inhibition in vivo at 10 mg/kg (Rattus norvegicus [8]): 19.3%; IC50 [1]: 54.4 nM; IC50 [5]: 24.7 nM |
| 32.7 | 87.8 | COc1ccc(-c2nc(CC(=O)Nc3c(Cl)cncc3Cl)cs2)c2c1oc1ccccc12 | – | – | – |
| 18.2 | 26.4 | COc1ccc(-c2nc(-c3cccc(C(=O)O)n3)cs2)c2c1oc1ccccc12 | – | – | – |
| 15.4 | 43.8 | COc1ccc(-c2nc(C(N)=O)cs2)c2c1oc1ccccc12 | 69.8 | 35.5 | IC50 [1]: 386 nM |
| 1.6 | – | COc1ccc(-c2nc(C(=O)NC3CCCC3)c(C)s2)c2c1oc1ccccc12 | 39.1 | 21.9 | – |
| 19.4 | 41.5 | COc1ccc(-c2csc(-c3ccc(OC)c4oc5ccccc5c34)n2)cc1 | – | – | – |
| 21.9 | 52.9 | COc1ccc(-c2nc(C(=O)N3CCN(c4ccccn4)CC3)cs2)c2c1oc1ccccc12 | – | – | – |
| 67 | – | CS(=O)(=O)Nc1ccc2oc3c(OC(F)F)ccc(-c4nc(C(=O)NC5CCC(O)CC5)cs4)c3c2c1 (configuration not stated) | 97.8 | 78.6 | IC50 [1]: 18.4 nM; IC50 [5]: 31.4 nM |
| 39.6 | – | COc1ccc(-c2nc(C(=O)NN3CCOCC3)cs2)c2c1oc1ccccc12 | 22 | – | – |
